Reference: ChEMBL document CHEMBL1123176, “Synthesis and antitumor activity of cyclophosphamide analogues. 4. Preparation, kinetic studies, and anticancer screening of "phenylketophosphamide" and similar compounds related to the cyclophosphamide metabolite aldophosphamide” (1986)

Columns and labels:
[1] = test system: Mus musculus; test: Increased life span against L1210 lymphoid leukemia cells in male BDF1 mice at a dose of 100 mg/kg; format: functional; conditions: for ILS at 100 mg/kg: Mus musculus, BDF1, L1210, dose 100 mg/kg
Method in brief: (§1)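 Male BDF1 mice, 6 weeks old, implanted ip with 1 × 10^5 L1210 lymphoid leukemia cells on day 0. Dosing was a single ip dose on day 2 in 10% Me2SO, except where noted: x7 schedules given ip on days 2 through 8; some arms given po; some arms in saline vehicle. Read-outs were % increased life span and survivors on day 60; some runs were duplicated.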

[2] = test system: Mus musculus; test: Increased life span against L1210 lymphoid leukemia cells in male BDF1 mice at a dose of 10x7 mg/kg; format: functional; method in brief: as §1
[3] = test system: Mus musculus; test: Increased life span against L1210 lymphoid leukemia cells in male BDF1 mice at a dose of 15 mg/kg; format: functional; method in brief: as §1
[4] = test system: Mus musculus; test: Increased life span against L1210 lymphoid leukemia cells in male BDF1 mice at a dose of 20x7 mg/kg; format: functional; method in brief: as §1
[5] = test system: Mus musculus; test: Increased life span against L1210 lymphoid leukemia cells in male BDF1 mice at a dose of 25 mg/kg; format: functional; method in brief: as §1
[6] = test system: Mus musculus; test: Increased life span against L1210 lymphoid leukemia cells in male BDF1 mice at a dose of 30 mg/kg; format: functional; method in brief: as §1
[7] = test system: Mus musculus; test: Increased life span against L1210 lymphoid leukemia cells in male BDF1 mice at a dose of 50 mg/kg; format: functional; method in brief: as §1
[8] = test system: Mus musculus; test: Increased life span against L1210 lymphoid leukemia cells in male BDF1 mice at a dose of 5x7 mg/kg; format: functional; method in brief: as §1
[9] = test system: Mus musculus; test: Increased life span against L1210 lymphoid leukemia cells in male BDF1 mice at a dose of 7.5 mg/kg; format: functional; method in brief: as §1
[10] = test system: Mus musculus; test: Compound was ested for antitumor activity against Lewis lung carcinoma cells implanted in CD2F1 female mice at a dose of 25x2 mg/kg; format: functional
[11] = test system: Mus musculus; test: Compound was ested for antitumor activity against Lewis lung carcinoma cells implanted in female CD2F1 mice at a dose of 100x2 mg/kg; format: functional
[12] = test system: Mus musculus; test: Compound was ested for antitumor activity against Lewis lung carcinoma cells implanted in female CD2F1 mice at a dose of 200x2 mg/kg; T=Toxic doxe; format: functional, organism-based
[13] = test system: Mus musculus; test: Compound was ested for antitumor activity against Lewis lung carcinoma cells implanted in female CD2F1 mice at a dose of 50x2 mg/kg; format: functional
[14] = test system: Mus musculus; test: Compound was ested for antitumor activity against Lewis lung carcinoma cells implanted in male C57BL mice at a dose of 100 mg/kg; format: functional
[15] = test system: Mus musculus; test: Compound was ested for antitumor activity against Lewis lung carcinoma cells implanted in male CD2F1 mice at a dose of 100x2 mg/kg; format: functional
[16] = test system: Mus musculus; test: Compound was ested for antitumor activity against Lewis lung carcinoma cells implanted in male CD2F1 mice at a dose of 200x2 mg/kg; format: functional
[17] = test system: Mus musculus; test: Compound was ested for antitumor activity against Lewis lung carcinoma cells implanted in male CD2F1 mice at a dose of 400x2 mg/kg; Toxic doxe; format: functional, organism-based
[18] = test system: Mus musculus; test: Compound was ested for antitumor activity against Lewis lung carcinoma cells implanted in male CD2F1 mice at a dose of 5x6 mg/kg; format: functional
[19] = test system: Mus musculus; test: Number of survivors on day 60 at a dose of 25 mg/kg; 0/7; format: functional; method in brief: as §1
[20] = test system: Mus musculus; test: Number of survivors on day 60 at a dose of 5 x 7 ip administration day 2 through day; format: functional; method in brief: as §1
[21] = test system: Mus musculus; test: Number of survivors on day 60 at a dose of 7.5 mg/kg; 0/7; format: functional; method in brief: as §1
[22] = test system: Mus musculus; test: Number of survivors on the toxicity day (day = 21) at a dose of 100x1 mg/kg; 5/7; format: functional
[23] = test system: Mus musculus; test: Number of survivors on the toxicity day (day = 5) at a dose of 100x1 mg/kg; 6/6; format: functional
[24] = test system: Mus musculus; test: Number of survivors on the toxicity day (day = 5) at a dose of 200x1 mg/kg; 5/6; format: functional
[25] = test system: Mus musculus; test: Number of survivors on the toxicity day (day = 5) at a dose of 200x1 mg/kg; 6/6; format: functional
[26] = test system: Mus musculus; test: Number of survivors on the toxicity day (day = 5) at a dose of 25x1 mg/kg; 5/6; format: functional
[27] = test system: Mus musculus; test: Number of survivors on the toxicity day (day = 5) at a dose of 400x1 mg/kg; 5/6; format: functional
[28] = test system: Mus musculus; test: Number of survivors on the toxicity day (day = 5) at a dose of 50x1 mg/kg; 6/6; format: functional
[29] = test system: Mus musculus; test: Number of survivors on day 60 at a dose of 50 mg/kg; 0/7; format: functional; method in brief: as §1
[30] = test system: Mus musculus; test: Increased life span against L1210 lymphoid leukemia cells in male BDF1 mice at a dose of 200 mg/kg; format: functional; conditions: for ILS at 200 mg/kg: Mus musculus, BDF1, L1210; method in brief: as §1
[31] = test system: Mus musculus; test: Increased life span against L1210 lymphoid leukemia cells in male BDF1 mice at a dose of 400 mg/kg; format: functional; conditions: for ILS at 400 mg/kg: Mus musculus, BDF1, L1210; method in brief: as §1
[32] = test system: Mus musculus; test: Number of survivors on day 60 at a dose of 100 mg/kg; 0/7; format: functional; method in brief: as §1
[33] = test system: Mus musculus; test: Number of survivors on day 60 at a dose of 200 mg/kg; 0/7; format: functional; method in brief: as §1
[34] = test system: Mus musculus; test: Number of survivors on day 60 at a dose of 400 mg/kg; 7/7; format: functional; method in brief: as §1
[35] = test system: Mus musculus; test: Compound was ested for antitumor activity against Lewis lung carcinoma cells implanted in female CD2F1 mice at a dose of 125 x1 mg/kg; format: functional
[36] = test system: Mus musculus; test: Compound was ested for antitumor activity against Lewis lung carcinoma cells implanted in female CD2F1 mice at a dose of 250x1 mg/kg; format: functional
[37] = test system: Mus musculus; test: Compound was ested for antitumor activity against Lewis lung carcinoma cells implanted in female CD2F1 mice at a dose of 500x1 mg/kg; format: functional
[38] = test system: Mus musculus; test: Compound was ested for antitumor activity against Lewis lung carcinoma cells implanted in female CD2F1 mice at a dose of 62.5x1 mg/kg; format: functional
[39] = test system: Mus musculus; test: Number of survivors on day 60 at a dose of 200 mg/kg; 1/7; format: functional; method in brief: as §1
[40] = test system: Mus musculus; test: Number of survivors on day 60 at a dose of 400 mg/kg; 5/7; format: functional; method in brief: as §1
[41] = test system: Mus musculus; test: Number of survivors on the toxicity day (day = 15) at a dose of 125 x1 mg/kg; 6/6; format: functional
[42] = test system: Mus musculus; test: Number of survivors on the toxicity day (day = 15) at a dose of 250x1 mg/kg; 6/6; format: functional
[43] = test system: Mus musculus; test: Number of survivors on the toxicity day (day = 15) at a dose of 500x1 mg/kg; 5/6; format: functional
[44] = test system: Mus musculus; test: Number of survivors on the toxicity day (day = 15) at a dose of 62.5x1 mg/kg; 6/6; format: functional
[45] = test system: Mus musculus; test: Number of survivors on day 60 at a dose of 400 mg/kg; 0/7; format: functional; method in brief: as §1
[46] = test system: Mus musculus; test: Number of survivors on the toxicity day (day = 15) at a dose of 100x1 mg/kg; format: functional

NP(=O)(OCCC(=O)c1ccccc1)N(CCCl)CCCl (stereo unspecified)
ILS at 100 mg/kg [1]: -34%
ILS [2]: 29.7
ILS at 15 mg/kg [3]: 16.3%
ILS [4]: 58.8
ILS at 25 mg/kg [5]: 22.9%
ILS at 30 mg/kg [6]: 35.1%
ILS at 50 mg/kg [7]: 43.9%
ILS [8]: 20.6
ILS at 7.5 mg/kg [9]: 10.7%
T/C [10]: 163%
T/C [11]: 92%
T/C [12]: Toxic
T/C [13]: 223%
T/C [14]: 63%
T/C [15]: 221%
T/C [16]: 89%
T/C [17]: Toxic
T/C [18]: 106%
Survivors [19]: 0
Survivors [20]: 0
Survivors [21]: 0
Survivors [22]: 5
Survivors [23]: 6
Survivors [24]: 5
Survivors [25]: 6
Survivors [26]: 5
Survivors [27]: 5
Survivors [28]: 6
Survivors [29]: 0

O=P1(NCCCl)OCCCN1CCCl (stereo unspecified) [IFOSFAMIDE]
ILS [30]: 99.8
ILS [31]: >617
Survivors [32]: 0
Survivors [33]: 0
Survivors [34]: 7
Survivors [29]: 0

O=C(CCOP(=O)(NCCCl)NCCCl)c1ccccc1
ILS at 100 mg/kg [1]: 51.7%
ILS at 400 mg/kg [31]: > 443%
ILS at 50 mg/kg [7]: 20.2%
T/C [35]: 138%
T/C [36]: 165%
T/C [37]: 291%
T/C [38]: 117%
Survivors [32]: 0
Survivors [39]: 1
Survivors [40]: 5
Survivors [41]: 6
Survivors [42]: 6
Survivors [43]: 5
Survivors [44]: 6
Survivors [29]: 0

O=C(CCOP(=O)(NCCCl)N(CCCl)CCCl)c1ccccc1 (stereo unspecified)
ILS at 100 mg/kg [1]: 29.9%
ILS at 200 mg/kg [30]: 60.6%
ILS at 400 mg/kg [31]: -19.7%
Survivors [32]: 0
Survivors [33]: 0
Survivors [45]: 0

O=P1(N(CCCl)CCCl)NCCCO1 (stereo unspecified) [CYCLOPHOSPHAMIDE ANHYDROUS]
ILS at 100 mg/kg [1]: 59.6%
ILS ([1]; dose 100 mg/kg): 52.9%
ILS at 200 mg/kg [30]: > 423%
Survivors [32]: 0
Survivors [46]: 7
